Consider 18 compounds from ChEMBL document CHEMBL1799944, “New 2-heterocyclyl-imidazo[2,1-i]purin-5-one derivatives as potent and selective human A3 adenosine receptor antagonists” (J Med Chem, 2011).

Where only a bound is given, the exact number is not on record here.

Test [1] has as its target T1, Adenosine receptor A2a (Homo sapiens, UniProt P29274). The test is described as follows: Displacement of [3H]ZM 241385 from human adenosine A2A receptor expressed in CHO cells at <=5000 nM after 60 mins by scintillation spectrometry. Format: cell-based.
The target of test [2] is T2, Adenosine receptor A3 (Homo sapiens, UniProt P0DMS8).
T2 sequence (P0DMS8 whole entry): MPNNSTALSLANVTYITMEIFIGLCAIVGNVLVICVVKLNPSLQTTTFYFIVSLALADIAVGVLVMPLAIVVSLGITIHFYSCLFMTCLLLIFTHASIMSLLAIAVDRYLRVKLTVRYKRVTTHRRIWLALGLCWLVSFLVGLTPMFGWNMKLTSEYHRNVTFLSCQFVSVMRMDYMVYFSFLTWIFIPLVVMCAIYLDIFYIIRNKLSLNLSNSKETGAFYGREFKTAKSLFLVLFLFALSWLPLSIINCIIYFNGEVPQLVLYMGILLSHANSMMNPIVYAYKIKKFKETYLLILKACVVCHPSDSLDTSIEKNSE
As to the kind of experiment: Displacement of [3H]MRE 3008F20 from human adenosine A3 receptor expressed in CHO cells after 120 mins by scintillation spectrometry. Format: cell-based. In short, it runs like this:
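Membranes from hA3 CHO cells (50 μg protein/assay) in 50 mM Tris HCl, 10 mM MgCl2, 1 mM EDTA pH 7.4, adenosine deaminase-treated. Incubated with 1 nM [3H]MRE 3008F20 and 6-8 ligand concentrations, 120 min at 4 °C. Nonspecific defined with 1 μM MRE 3008F20 (~25% of total). GF/B filtration, three ice-cold washes, scintillation counting. Ki via Cheng-Prusoff; geometric mean, 95% confidence limits, n = 3-6.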

Test [3] concerns the target T3, Adenosine receptor A1 (Homo sapiens, UniProt P30542).
T3 sequence (P30542 whole entry): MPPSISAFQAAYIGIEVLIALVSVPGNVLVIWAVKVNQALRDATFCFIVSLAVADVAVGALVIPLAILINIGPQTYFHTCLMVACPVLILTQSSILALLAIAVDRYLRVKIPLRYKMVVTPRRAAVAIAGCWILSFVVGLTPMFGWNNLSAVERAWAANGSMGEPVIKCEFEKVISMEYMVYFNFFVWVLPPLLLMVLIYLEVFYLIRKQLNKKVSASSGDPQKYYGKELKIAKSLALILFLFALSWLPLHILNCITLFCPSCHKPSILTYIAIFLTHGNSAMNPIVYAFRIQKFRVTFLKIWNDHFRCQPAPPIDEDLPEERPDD
As to the kind of experiment: Displacement of [3H]DPCPX from human adenosine A1 receptor expressed in CHO cells after 120 mins by scintillation spectrometry. It counts as cell-based. In short, it runs like this: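 hA1 CHO membranes (50 μg protein/assay) in 50 mM Tris HCl pH 7.4, pretreated with adenosine deaminase 2 UI/mL for 30 min at 37 °C. Incubated with 1 nM [3H]DPCPX plus 6-8 ligand concentrations for 120 min at 25 °C. Nonspecific binding defined with 1 μM DPCPX. Ki from IC50 by Cheng-Prusoff; geometric means with 95% confidence limits.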

Test [4] concerns the target Adenosine receptors; A1 & A3 (Homo sapiens) (UniProt P30542+P0DMS8). The test is described as follows: Ratio of Ki for human adenosine A1 receptor to Ki for human adenosine A3 receptor.
In test [5] the target is T1, Adenosine receptor A2a. The test is described as follows: Displacement of [3H]ZM 241385 from human adenosine A2A receptor expressed in CHO cells after 60 mins by scintillation spectrometry. It counts as cell-based.
Test [6] concerns the target T4, Adenosine receptor A2b (Homo sapiens) (UniProt P29275).
T4 sequence (whole entry): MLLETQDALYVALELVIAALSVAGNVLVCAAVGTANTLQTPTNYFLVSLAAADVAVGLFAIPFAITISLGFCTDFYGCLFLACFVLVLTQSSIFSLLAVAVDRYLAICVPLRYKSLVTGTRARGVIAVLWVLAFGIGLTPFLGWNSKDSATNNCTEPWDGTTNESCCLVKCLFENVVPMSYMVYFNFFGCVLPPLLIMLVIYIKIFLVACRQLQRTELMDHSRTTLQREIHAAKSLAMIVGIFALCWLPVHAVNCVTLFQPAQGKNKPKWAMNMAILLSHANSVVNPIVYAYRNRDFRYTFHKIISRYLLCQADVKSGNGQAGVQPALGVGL
As to the kind of experiment: Antagonist activity human adenosine A2B receptor expressed in CHO cells assessed as inhibition of NECA-mediated [3H]cAMP accumulation at =<5000 nM after 150 mins by scintillation counter. It counts as functional, cell-based. In short, it runs like this:
(§1)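 Intact CHO cells expressing hA2B (1 x 10^6 cells/assay), preincubated 10 min at 37 °C in saline buffer pH 7.4 with 2 IU/mL adenosine deaminase and Ro 20-1724. Antagonism of 100 nM NECA-stimulated cAMP rise. Stopped with cold 6% TCA, ether-extracted. cAMP measured by competition binding with [3H]cAMP and beef adrenal binding protein (4 °C, 150 min), charcoal separation, scintillation counting. IC50 by sigmoid nonlinear regression, mean ± SEM.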

The target of test [7] is T5, Adenosine receptor A2b (Homo sapiens, UniProt P29275).
T5 sequence (P29275 whole entry): T4 sequence (whole entry)
The test is described as follows: Antagonist activity human adenosine A2B receptor expressed in CHO cells assessed as inhibition of NECA-mediated [3H]cAMP accumulation after 150 mins by scintillation counter. It counts as functional, cell-based. In short, it runs like this:
as §1

Test [8] has as its target T2, Adenosine receptor A3. As to the kind of experiment: Antagonist activity human adenosine A3 receptor expressed in CHO cells assessed as blockade of Cl-IB-MECA-mediated inhibition of forskolin-stimulated [3H]cAMP accumulation after 150 mins by scintillation counter. It counts as functional, cell-based. The essentials:
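hA3-expressing CHO cells (1 x 10^6 cells/assay), preincubated 10 min at 37 °C in saline buffer pH 7.4 with adenosine deaminase 2 IU/mL and Ro 20-1724. Antagonism of 100 nM Cl-IB-MECA inhibition of cAMP in presence of 1 μM forskolin. Stopped with cold TCA. cAMP by [3H]cAMP competition protein binding (4 °C, 150 min), scintillation counting. IC50 from sigmoid nonlinear regression, mean ± SEM.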

T1 sequence (P29274 whole entry): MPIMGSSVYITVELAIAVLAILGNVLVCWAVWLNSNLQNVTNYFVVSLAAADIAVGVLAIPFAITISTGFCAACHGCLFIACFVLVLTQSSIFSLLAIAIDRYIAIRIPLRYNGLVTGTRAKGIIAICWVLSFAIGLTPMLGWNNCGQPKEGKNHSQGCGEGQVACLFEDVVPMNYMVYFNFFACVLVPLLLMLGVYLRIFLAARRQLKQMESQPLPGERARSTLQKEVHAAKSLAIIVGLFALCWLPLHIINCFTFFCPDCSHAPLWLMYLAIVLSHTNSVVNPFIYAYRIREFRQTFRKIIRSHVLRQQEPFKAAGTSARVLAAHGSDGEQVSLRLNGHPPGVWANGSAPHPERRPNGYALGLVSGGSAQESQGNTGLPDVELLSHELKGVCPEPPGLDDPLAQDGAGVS

With `C=CCN1C(=O)N2CC(CC)N=C2c2[nH]c(-c3cc(OC)nn3C)nc21` (racemic), the inhibition came out at 1% in test [1] and 16% in test [6]. In addition, the inhibition constant (Ki) in test [2] is 1.96 nM; in test [3], 1530 nM; in test [5], greater than 5000 nM. Besides, in test [4], the Ratio Ki was 780. Further, the 50% inhibitory concentration (IC50) in test [7] was greater than 5000 nM; in test [8], 12.2 nM.

`C=CCN1C(=O)N2CC(CC)N=C2c2[nH]c(-c3cc(C)nn3C)nc21` (racemic): the inhibition worked out at 8% in test [1] and 20% in test [6]. For the same compound, the Ki in test [2] was 3.01 nM; in test [3], 515 nM; in test [5], greater than 5000 nM. For the same compound, in test [4], the Ratio Ki was 170. In addition, the IC50 was greater than 5000 nM in test [7] and 30.3 nM in test [8].

With `CC[C@@H]1CN2C(=O)N(Cc3ccccc3)c3nc(-c4cc(C)nn4C)[nH]c3C2=N1`, the inhibition in test [1] is 3%; in test [6], 10%. Moreover, the figures for the Ki in test [2], in test [3] and in test [5] were 12.6 nM, 803 nM and greater than 5000 nM, respectively. Besides, the IC50 in test [7] was greater than 5000 nM.

`CC1CN2C(=O)N(Cc3ccccc3)c3nc(-c4cc(OCc5ccccc5)nn4C)[nH]c3C2=N1` (racemic): the Ki in test [2] amounted to 44.8 nM; in test [3], 2560 nM; in test [5], 2010 nM. The Ratio Ki in test [4] was 57. For the same compound, the inhibition in test [6] came out at 13%. Besides, the IC50 in test [7] was greater than 5000 nM.

Take `C=CCN1C(=O)N2C[C@H](C)N=C2c2[nH]c(-c3cc(C)nn3C)nc21`: the inhibition came out at 4% in test [1] and 12% in test [6]. The Ki is 6.03 nM in test [2], 1960 nM in test [3] and greater than 5000 nM in test [5]. The IC50 is greater than 5000 nM in test [7] and 40.9 nM in test [8].

With `CC[C@H]1CN2C(=O)N(Cc3ccccc3)c3nc(-c4cc(C)nn4C)[nH]c3C2=N1`, the inhibition in test [1] turned out to be 4%; in test [6], 13%. For the same compound, the Ki in test [2] was 13.2 nM; in test [3] it was 545 nM; in test [5], greater than 5000 nM. Besides, in test [7], the half-maximal inhibitory concentration (IC50) is greater than 5000 nM.

Consider `C=CCN1C(=O)N2C[C@@H](CC)N=C2c2[nH]c(-c3cc(OC)nn3C)nc21`, for which the inhibition in test [1] came to 13%; in test [6], 21%. Also, the Ki in test [2] is 1.46 nM; in test [3] it was 2520 nM; in test [5], greater than 5000 nM. For the same compound, the IC50 was greater than 5000 nM in test [7] and 23.4 nM in test [8].

For `C=CCN1C(=O)N2CC(C)N=C2c2[nH]c(-c3cc(C)nn3C)nc21` (racemic), the inhibition turned out to be 7% in test [1] and 30% in test [6]. Further, the Ki in test [2] was 4.56 nM; in test [3], 2040 nM; in test [5], greater than 5000 nM. Besides, the Ratio Ki in test [4] amounted to 450. Further, the IC50 in test [7] is greater than 5000 nM; in test [8] it was 34.2 nM.

On to `C=CCN1C(=O)N2CC(CC)N=C2c2[nH]c(-c3cc(OCc4ccccc4)nn3C)nc21` (racemic), for which the inhibition in test [1] is 5%; in test [6], 14%. Besides, the results for the inhibition constant (Ki) in test [2], in test [3] and in test [5] were 21.5 nM, 1200 nM and greater than 5000 nM, respectively. Moreover, in test [4], the Ratio Ki stood at 56. The IC50 in test [7] was greater than 5000 nM.

For the compound `COc1cc(-c2nc3c([nH]2)C2=N[C@H](C)CN2C(=O)N3Cc2ccccc2)n(C)n1`, the values for the inhibition in test [1] and in test [6] were 11% and 19%, respectively. For the same compound, the Ki was 2.38 nM in test [2], 2550 nM in test [3] and greater than 5000 nM in test [5]. Further, the half-inhibitory concentration (IC50) in test [7] was greater than 5000 nM; in test [8] it was 15.9 nM.

With `CCC1CN2C(=O)N(Cc3ccccc3)c3nc(-c4cc(C)nn4C)[nH]c3C2=N1` (racemic), the figures for the inhibition in test [1] and in test [6] were 5% and 20%, respectively. Besides, the inhibition constant Ki was 10.3 nM in test [2], 615 nM in test [3] and greater than 5000 nM in test [5]. Besides, in test [4], the Ratio Ki was determined as 60. Moreover, in test [7], the half-inhibitory concentration (IC50) was greater than 5000 nM.

Consider `CCC1CN2C(=O)N(Cc3ccccc3)c3nc(-c4cc(OC)no4)[nH]c3C2=N1` (racemic), for which the inhibition in test [1] is 12%; in test [6], 18%. Further, the inhibition constant (Ki) was 2.71 nM in test [2], 485 nM in test [3] and greater than 5000 nM in test [5]. The IC50 was greater than 5000 nM in test [7] and 25.3 nM in test [8].

With `C=CCN1C(=O)N2CC(CC)N=C2c2[nH]c(-c3cc(OC)no3)nc21` (racemic), the values for the Ki in test [2], in test [3] and in test [5] were 1.93 nM, 3020 nM and 1520 nM, respectively. Also, in test [6], the inhibition was 25%. In addition, the IC50 in test [7] is greater than 5000 nM; in test [8], 14.6 nM.

As for `CCC1CN2C(=O)N(Cc3ccccc3)c3nc(-c4cc(OCc5ccccc5)nn4C)[nH]c3C2=N1` (racemic), the results for the Ki in test [2], in test [3] and in test [5] were 39.8 nM, 1680 nM and 2130 nM, respectively. The Ratio Ki in test [4] is 42. The inhibition in test [6] was determined as 12%. Besides, the concentration for half-maximal inhibition (IC50) in test [7] was greater than 5000 nM.

For the compound `Cc1cc(-c2nc3c([nH]2)C2=NC(C)CN2C(=O)N3Cc2ccccc2)n(C)n1` (racemic), the figures for the inhibition in test [1] and in test [6] were 1% and 8%, respectively. Further, the Ki in test [2] is 17.2 nM; in test [3], greater than 5000 nM; in test [5] it was greater than 5000 nM. The Ratio Ki in test [4] was greater than 290. Moreover, the IC50 in test [7] was greater than 5000 nM.

Take `C=CCN1C(=O)N2C[C@H](CC)N=C2c2[nH]c(-c3cc(OC)nn3C)nc21`: the inhibition in test [1] was 15%; in test [6] it was 14%. The inhibition constant Ki is 2.37 nM in test [2], 1080 nM in test [3] and greater than 5000 nM in test [5]. For the same compound, the IC50 in test [7] was greater than 5000 nM; in test [8] it was 10.5 nM.

On to `C=CCN1C(=O)N2C[C@@H](C)N=C2c2[nH]c(-c3cc(C)nn3C)nc21`, for which the inhibition in test [1] is 1%; in test [6], 10%. Also, the inhibitory constant (Ki) in test [2] is 5.04 nM; in test [3] it was 2510 nM; in test [5], greater than 5000 nM. The results for the half-inhibitory concentration (IC50) in test [7] and in test [8] were greater than 5000 nM and 35.9 nM, respectively.

In the case of `COc1cc(-c2nc3c([nH]2)C2=N[C@@H](C)CN2C(=O)N3Cc2ccccc2)n(C)n1`, the inhibition in test [1] worked out at 1%; in test [6], 22%. Further, the figures for the inhibition constant Ki in test [2], in test [3] and in test [5] were 2.52 nM, 1730 nM and greater than 5000 nM, respectively. Besides, the half-inhibitory concentration (IC50) is greater than 5000 nM in test [7] and 17.5 nM in test [8].
